# Columns and labels:
# [1] = target: T1, Glucocorticoid receptor (Homo sapiens, UniProt P04150); assay: Displacement of GS-red from glucocorticoid receptor by fluorescence polarization assay
# T1 sequence (P04150 whole entry): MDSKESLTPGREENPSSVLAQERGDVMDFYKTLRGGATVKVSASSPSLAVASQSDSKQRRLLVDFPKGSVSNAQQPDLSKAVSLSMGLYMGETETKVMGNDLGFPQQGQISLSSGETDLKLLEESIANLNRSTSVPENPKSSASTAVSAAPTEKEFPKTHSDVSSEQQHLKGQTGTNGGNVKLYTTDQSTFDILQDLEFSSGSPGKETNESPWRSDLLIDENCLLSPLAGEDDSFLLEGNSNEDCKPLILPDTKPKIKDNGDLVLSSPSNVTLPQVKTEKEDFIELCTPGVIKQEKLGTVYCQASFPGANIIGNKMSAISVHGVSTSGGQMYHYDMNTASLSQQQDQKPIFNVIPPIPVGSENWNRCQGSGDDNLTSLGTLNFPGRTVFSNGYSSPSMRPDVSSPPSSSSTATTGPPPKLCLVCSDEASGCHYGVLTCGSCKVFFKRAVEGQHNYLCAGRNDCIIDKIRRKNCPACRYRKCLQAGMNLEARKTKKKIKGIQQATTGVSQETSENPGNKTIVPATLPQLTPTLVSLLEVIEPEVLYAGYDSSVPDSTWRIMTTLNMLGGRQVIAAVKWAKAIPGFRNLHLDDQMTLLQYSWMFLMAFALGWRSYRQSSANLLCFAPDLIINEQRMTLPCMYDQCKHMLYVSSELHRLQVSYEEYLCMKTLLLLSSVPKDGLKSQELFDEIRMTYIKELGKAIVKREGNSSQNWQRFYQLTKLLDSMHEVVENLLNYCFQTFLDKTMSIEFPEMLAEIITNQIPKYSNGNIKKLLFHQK
# [2] = target: T1, Glucocorticoid receptor; assay: Transrepression activity at glucocorticoid receptor alpha in phorbol myristate acetate-stimulated human A549 cells assessed as inhibition of AP1 response element by luciferase reporter gene assay; type: cell-based
# [3] = target: T1, Glucocorticoid receptor; assay: Transrepression activity at glucocorticoid receptor alpha in IL-1beta-stimulated human A549 cells assessed as inhibition of NFkappaB-dependent E-selectin transcription by luciferase reporter gene assay; type: cell-based
# [4] = target: T1, Glucocorticoid receptor; assay: Transactivation activity at GR-alpha in human NP1 Hela cells assessed as induction of GAL4-DBD after 20 hrs by luciferase reporter gene assay; type: cell-based
# [5] = target: T1, Glucocorticoid receptor; assay: Transactivation activity at GR-alpha in human NP1 Hela cells assessed as inhibition of GAL4-DBD after 20 hrs by luciferase reporter gene assay; type: cell-based
# [6] = target: T1, Glucocorticoid receptor; assay: Transactivation activity at glucocorticoid receptor alpha human 13D3/Huh7 cells assessed as induction of TAT activity after 4 hrs by spectrophotometry; type: cell-based, Huh-7
# [7] = tested on: Blood; assay: Antiinflammatory activity in human whole blood assessed as inhibition of LPS-induced TNFalpha production after overnight incubation by ELISA; type: functional, tissue-based
# How it was run: (§1)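 Whole blood from two donors per experiment was collected into ACD-A. Compounds were added and the blood was incubated about 20 h at 37 °C under 5% CO2. Blood was then stimulated for 5 h with LPS (final 100 ng/mL, for TNFα) or IL-1β (final 10 ng/mL, for IL-8). Plasma TNFα or IL-8 was measured by ELISA. Efficacy was expressed as % of dexamethasone, and values are means of at least two experiments.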
# [8] = tested on: Blood; assay: Antiinflammatory activity in human whole blood assessed as inhibition of LPS-induced TNFalpha production after overnight incubation by ELISA relative to Dexamethasone; type: functional; how it was run: as §1
# [9] = tested on: Blood; assay: Antiinflammatory activity in human whole blood assessed as inhibition of TNF-alpha-induced IL-8 production after overnight incubation by ELISA; type: functional, tissue-based
# [10] = tested on: Blood; assay: Antiinflammatory activity in human whole blood assessed as inhibition of TNF-alpha-induced IL-8 production after overnight incubation by ELISA relative to dexamethasone; type: functional
# [11] = tested on: Blood; assay: Antiinflammatory activity in human whole blood assessed as inhibition of IL-1beta-induced IL-8 production after overnight incubation by ELISA; type: functional, tissue-based; how it was run: as §1
# [12] = tested on: Blood; assay: Antiinflammatory activity in human whole blood assessed as inhibition of IL-1beta-induced IL-8 production after overnight incubation by ELISA relative to Dexamethasone; type: functional; how it was run: as §1
SMILES,Ki [1],EC50 [2],EC50 [3],EC50 [4],EC50 [5],EC50 [6],EC50 [7],EC50 [9],EC50 [11],Imax [8],Imax [10],Imax [12]
CC(C)(C(=O)Nc1nncs1)[C@H]1c2ccccc2Oc2nc(-c3ccc(C(=O)O)cc3)ccc21,15.4 nM,544 nM,1090 nM,> 10000 nM,> 5000 nM,,,,,,,
CCN(C)C(=O)c1ccc(-c2ccc3c(n2)Oc2ccccc2[C@H]3C(C)(C)C(=O)Nc2nncs2)cc1Cl,15.7 nM,124 nM,64.9 nM,702 nM,721 nM,2400 nM,,,,,,
Cc1ccc(-c2ccc3c(n2)Oc2ccccc2[C@@H]3C(C)(C)C(=O)Nc2nncs2)cc1,2.5 nM,46.8 nM,26.6 nM,2210 nM,260 nM,> 5000 nM,,,,,,
CNC(=O)c1ccc(-c2ccc3c(n2)Oc2ccccc2[C@@H]3C(C)(C)C(=O)Nc2nncs2)cc1F,5.48 nM,34.1 nM,157 nM,> 10000 nM,408 nM,> 5000 nM,819 nM,> 20000 nM,> 20000 nM,58%,15%,35%
CC(=O)c1ccc(-c2ccc3c(n2)Oc2ccccc2[C@@H]3C(C)(C)C(=O)Nc2nncs2)cc1F,6 nM,42 nM,,> 10000 nM,134 nM,> 5000 nM,,,,,,
CC(C)(C(=O)Nc1nncs1)[C@H]1c2ccccc2Oc2nc(-c3ccc(C(=O)N4CCOCC4)c(F)c3)ccc21,2.7 nM,11.7 nM,11.7 nM,78.9 nM,34.4 nM,93 nM,469 nM,382 nM,789 nM,88%,84%,92%
Cc1cccc(-c2ccc3c(n2)Oc2ccccc2[C@@H]3C(C)(C)C(=O)Nc2nncs2)c1,24 nM,654 nM,> 5000 nM,> 10000 nM,1560 nM,> 5000 nM,,,,,,
C[C@@H]1C[C@H]2[C@@H]3CCC4=CC(=O)C=C[C@]4(C)[C@@]3(F)[C@@H](O)C[C@]2(C)[C@@]1(O)C(=O)CO [DEXAMETHASONE],,,,,,,6.9 nM,,5.1 nM,,,
CC(C)Oc1ccc(-c2ccc3c(n2)Oc2ccccc2[C@@H]3C(C)(C)C(=O)Nc2nncs2)cc1F,3.9 nM,47 nM,73 nM,496 nM,162 nM,876 nM,> 5000 nM,> 20000 nM,> 20000 nM,49%,12%,7%
CC(C)(C(=O)Nc1nncs1)[C@H]1c2ccccc2Oc2nc(-c3ccccc3)ccc21,,> 1500 nM,,> 10000 nM,187 nM,> 5000 nM,,,,,,
CCS(=O)(=O)c1ccc(-c2ccc3c(n2)Oc2ccccc2[C@@H]3C(C)(C)C(=O)Nc2nncs2)cc1,4 nM,28.6 nM,22.8 nM,206 nM,196 nM,> 5000 nM,,,,,,
COc1ccc(-c2ccc3c(n2)Oc2ccccc2[C@H]3C(C)(C)C(=O)Nc2nncs2)cc1,49.5 nM,> 10000 nM,355 nM,> 10000 nM,4360 nM,> 5000 nM,,,,,,
CC(C)(C(=O)Nc1nncs1)[C@H]1c2ccccc2Oc2nc(-c3ccc(C(=O)N4CCOCC4)cc3)ccc21,2.6 nM,12.4 nM,6.3 nM,39.2 nM,28.6 nM,,,,,,,
CN(C)C(=O)c1ccc(-c2ccc3c(c2)Oc2ccccc2C3C(C)(C)C(=O)Nc2nncs2)nc1 (racemic),4.1 nM,58 nM,,382 nM,162 nM,> 5000 nM,,,,,,
CC(C)(C(=O)Nc1nncs1)[C@@H]1c2ccccc2Oc2nc(-c3ccc(O)cc3)ccc21,5.7 nM,90.8 nM,108 nM,> 10000 nM,201 nM,,,,,,,
CC(C)(C(=O)Nc1nncs1)[C@H]1c2ccccc2Oc2nc(-c3ccc(C(=O)N4CCC(F)(F)C4)c(F)c3)ccc21,2.53 nM,37.9 nM,20.6 nM,192 nM,99.3 nM,1990 nM,4020 nM,3070 nM,2490 nM,78%,67%,81%
CN(C)C(=O)c1cnc(-c2ccc3c(c2)Oc2ccccc2C3C(C)(C)C(=O)Nc2nncs2)nc1 (racemic),4.2 nM,183 nM,,596 nM,592 nM,,,,,,,

# Continued, in another order:
Ki [1],EC50 [2],EC50 [3],EC50 [4],EC50 [5],EC50 [6],EC50 [7],EC50 [9],EC50 [11],SMILES,Imax [8],Imax [10],Imax [12]
,> 10000 nM,,> 10000 nM,202 nM,> 5000 nM,,,,CC(C)(C(=O)Nc1nncs1)[C@H]1c2ccccc2Oc2nc(-c3ccc(C(N)=O)cc3)ccc21,,,
1 nM,17.7 nM,8.3 nM,108 nM,27 nM,732 nM,,,,CCc1ccc(-c2ccc3c(n2)Oc2ccccc2[C@H]3C(C)(C)C(=O)Nc2nncs2)cc1,,,
9.17 nM,167 nM,216 nM,> 10000 nM,806 nM,> 5000 nM,,,,CNC(=O)c1ccc(-c2ccc3c(n2)Oc2ccccc2[C@@H]3C(C)(C)C(=O)Nc2nncs2)cc1,,,
10.5 nM,122 nM,> 5000 nM,> 10000 nM,1560 nM,> 5000 nM,,,,Cc1ccccc1-c1ccc2c(n1)Oc1ccccc1[C@@H]2C(C)(C)C(=O)Nc1nncs1,,,
1.3 nM,15.7 nM,28.6 nM,273 nM,167 nM,> 5000 nM,,,,CC(C)(C(=O)Nc1nncs1)[C@H]1c2ccccc2Oc2nc(-c3ccc(C(=O)N4CCCCC4)cc3)ccc21,,,
2.9 nM,6.2 nM,10.2 nM,75.4 nM,31 nM,1100 nM,,,,CC(=O)c1ccc(-c2ccc3c(n2)Oc2ccccc2[C@@H]3C(C)(C)C(=O)Nc2nncs2)cc1,,,
0.67 nM,17.4 nM,7.8 nM,32.4 nM,36.7 nM,740 nM,78.5 nM,,,CCN(C)C(=O)c1ccc(-c2ccc3c(n2)Oc2ccccc2[C@H]3C(C)(C)C(=O)Nc2nncs2)cc1,100%,,
8.6 nM,77.9 nM,74.9 nM,> 10000 nM,610 nM,> 5000 nM,,,,CN(C)C(=O)c1ccc(-c2ccc3c(c2)Oc2ccccc2C3C(C)(C)C(=O)Nc2nncs2)cc1 (racemic),,,
412 nM,,,,,,,,,CC(C)(C(=O)Nc1nncs1)C1c2ccccc2Oc2ncccc21 (racemic),,,
1.2 nM,28.3 nM,21.3 nM,> 10000 nM,105 nM,> 5000 nM,,,,COc1ccc(-c2ccc3c(n2)Oc2ccccc2[C@@H]3C(C)(C)C(=O)Nc2nncs2)cc1,,,
3.8 nM,13.6 nM,20 nM,926 nM,242 nM,,,,,CN(C)c1ccc(-c2ccc3c(n2)Oc2ccccc2[C@@H]3C(C)(C)C(=O)Nc2nncs2)cc1,,,
,> 10000 nM,,> 10000 nM,1740 nM,> 5000 nM,,,,CN(C)C(=O)c1ccc(-c2ccc3c(n2)Oc2ccccc2[C@H]3C(C)(C)C(=O)Nc2nncs2)cc1,,,
1.68 nM,27.5 nM,25.6 nM,> 10000 nM,204 nM,> 5000 nM,5470 nM,> 20000 nM,3190 nM,CC(C)(C(=O)Nc1nncs1)[C@H]1c2ccccc2Oc2nc(-c3ccc(C(=O)N4CCCCC4)c(F)c3)ccc21,73%,45%,27%

# Reference: ChEMBL document CHEMBL1909630, “Azaxanthene based selective glucocorticoid receptor modulators: design, synthesis, and pharmacological evaluation of (S)-4-(5-(1-((1,3,4-thiadiazol-2-yl)amino)-2-methyl-1-oxopropan-2-yl)-5H-chromeno[2,3-b]pyridin-2-yl)-2-fluoro-N,N-dimethylbenzamide (BMS-776532) and its methylene homologue …” (J Med Chem, 2011)
